Experimental data published in ChEMBL document CHEMBL4402518, “Identification of Novel Medulloblastoma Cell-Targeting Peptides for Use in Selective Chemotherapy Drug Delivery” (J Med Chem, 2020).
Activity calls are given as the source filed them. No cut-off for these calls is given here. Peptide text beside a SMILES is read from it. * marks the point of attachment. Glutaryl(5-(14-O-Dox)) = COc1cccc2c1C(=O)c1c(O)c3c(c(O)c1C2=O)C[C@@](O)(C(=O)COC(=O)CCCC(=O)*)C[C@@H]3O[C@H]1C[C@H](N)[C@H](O)[C@H](C)O1

Key:
[1] = Drug uptake in human DaOY cells assessed as drug internalization at 0.25 uM measured after 3 hrs by flow cytometry; type: ADME, cell-based
[2] = Drug uptake in human DaOY cells assessed as secondary lifetime at 0.25 uM measured after 3 hrs by fluorescence live imaging microscopy analysis; type: ADME, cell-based
[3] = Stability in human serum incubated for up to 4 hrs by LC-MS/MS analysis; type: ADME, cell-free
[4] = Stability in mouse serum at 250 uM incubated for up to 4 hrs MALDI-TOF analysis; type: ADME, cell-free
[5] = Stability in mouse serum incubated for up to 4 hrs by LC-MS/MS analysis; type: ADME, cell-free
[6] = Drug uptake in human DaOY cells assessed as drug localization by measuring punctuate pattern of expression throughout cell cytoplasm, perinuclear and nuclear region at 0.25 uM measured after 15 to 30 mins by confocal microscopy; type: ADME, cell-based
[7] = Drug uptake in human DaOY cells assessed as drug internalization at 0.25 uM measured after 15 to 60 mins by confocal microscopy; type: ADME, cell-based
[8] = Selectivity index, ratio of IC50 for human MRC5 cells to IC50 for human DaOY cells incubated for 72 hrs by AlamarBlue cell viability assay
[9] = Drug uptake in human DaOY cells assessed as primary life time at 0.25 uM measured after 3 hrs by fluorescence live imaging microscopy analysis; type: ADME, cell-based
[10] = tested on: MRC5; assay: Cytotoxicity against human MRC5 cells assessed as reduction in cell viability incubated for 72 hrs by AlamarBlue cell viability assay; type: cell-based; conditions: MRC5, 72 h
Summary of the method: (§1)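 Cells treated at increasing concentrations, with viability read 72 hours post-treatment by alamar blue assay. Data are mean ± S.E.M. from 3 independent experiments.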

[11] = Ratio of IC50 of compound to IC50 of doxorubicin for cytotoxicity against human NHA cells assessed as reduction in cell viability incubated for 72 hrs by AlamarBlue cell viability assay; type: cell-based; conditions: read-out: Ratio IC50
[12] = Selectivity index, ratio of IC50 for human NHA cells to IC50 for human DaOY cells incubated for 72 hrs by AlamarBlue cell viability assay
[13] = Ratio of IC50 of compound to IC50 of doxorubicin for cytotoxicity against human MRC5 cells assessed as reduction in cell viability incubated for 72 hrs by AlamarBlue cell viability assay; type: cell-based; conditions: read-out: Ratio IC50
[14] = Stability in human serum at 250 uM incubated for up to 4 hrs MALDI-TOF analysis; type: ADME, cell-free
[15] = tested on: Daoy; assay: Cytotoxicity against human DaOY cells assessed as reduction in cell viability incubated for 72 hrs by AlamarBlue cell viability assay; type: functional, cell-based; summary of the method: as §1
[16] = Drug uptake in human DaOY cells assessed as drug internalization at 0.25 uM pretreated with actin polymerization inhibitor/macropinocytosis inhibitor, cytochalasin D 1 hr prior to compound addition and measured after 3 hrs by flow cytometry; type: ADME, cell-based
Summary of the method: (§2)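 To probe endocytic routes, cells were first pre-treated with non-toxic concentrations of one of four inhibitors before compound exposure. The inhibitors were genistein (caveolae), cytochalasin D (actin/macropinocytosis), amiloride hydrochloride (caveolae/macropinocytosis) and chlorpromazine hydrochloride (clathrin).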

[17] = Cytotoxicity against human NHA cells assessed as reduction in cell viability incubated for 72 hrs by AlamarBlue cell viability assay; type: cell-based; summary of the method: as §1
[18] = Drug uptake in human DaOY cells assessed as drug localization in nucleus at 0.25 uM measured after 3 hrs by […]; type: ADME, cell-based
[19] = Drug uptake in human DaOY cells assessed as drug internalization at 0.25 uM pretreated with caveloae-uptake inhibitor, genistein 1 hr prior to compound addition and measured after 3 hrs by flow cytometry; type: ADME, cell-based; summary of the method: as §2
[20] = Drug uptake in human DaOY cells assessed as drug localization in nucleus at 0.25 uM pretreated with actin polymerization inhibitor/macropinocytosis inhibitor, cytochalasin D 1 hr prior to compound addition and measured after 3 hrs by fluorescence live imaging microscopy analysis; type: ADME, cell-based
[21] = Drug uptake in human DaOY cells assessed as drug internalization at 0.25 uM pretreated with clathrin-mediated endocytosis inhibitor, chlorpromazine hydrochloride 1 hr prior to compound addition and measured after 3 hrs by flow cytometry; type: ADME, cell-based; summary of the method: as §2
[22] = Drug uptake in human DaOY cells assessed as drug localization in cytoplasm at 0.25 uM pretreated with actin polymerization inhibitor/macropinocytosis inhibitor, cytochalasin D 1 hr prior to compound addition and measured after 3 hrs by fluorescence live imaging microscopy analysis; type: ADME, cell-based
[23] = Drug uptake in human DaOY cells assessed as drug localization in perinuclear and nuclear regions of cell at 0.25 uM measured after 15 to 30 mins by confocal microscopy; type: ADME, cell-based
[24] = Drug uptake in human DaOY cells assessed as drug internalization at 0.25 uM pretreated with caveloae/macropinocytosis inhibitor, amiloride hydrochloride 1 hr prior to compound addition and measured after 3 hrs by flow cytometry; type: ADME, cell-based; summary of the method: as §2
[25] = Drug uptake in human DaOY cells assessed as drug internalization at 0.1 to 1000 uM incubated for 24 hrs using C-terminal FITC-labeled compound by flow cytometry; type: ADME, cell-based
Summary of the method: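 FITC-labelled peptide at differing concentrations for 24 h, then cell-associated green fluorescence intensity measured by flow cytometry. Cells given non-fluorescent peptide served as control; n = 3 independent experiments.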

[26] = Drug uptake in human DaOY cells assessed as drug internalization at 0.25 to 100 uM incubated for 24 hrs using C-terminal FITC labeled compound by confocal microscopy; type: ADME, cell-based
Summary of the method: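 Medulloblastoma cells exposed 24 h to fluorescently labelled peptide at 0.25 μM, 25 μM and 100 μM, then imaged by confocal microscopy. Cell membrane stained red, nucleus blue, peptide green. Untreated cells served as control.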

[27] = Cytotoxicity against human NHA cells assessed as reduction in cell viability incubated for 72 hrs; type: cell-based; summary of the method: as §1
[28] = Stability of the compound in water using C-terminal FITC-labeled compound; type: physicochemical; conditions: buffer
[29] = Solubility of the compound in water using C-terminal FITC-labeled compound; type: physicochemical; conditions: buffer
[30] = tested on: MRC5; assay: Cytotoxicity against human MRC5 cells assessed as reduction in cell viability incubated for 72 hrs; type: cell-based; conditions: mrc5, 72 h; summary of the method: as §1
[31] = tested on: Daoy; assay: Binding affinity to human DaOY cell surface measured after 15 mins incubation using C-terminal FITC labeled compound by Live cell confocal microscopy; type: cell-based
[32] = tested on: Daoy; assay: Cytotoxicity against human DaOY cells assessed as reduction in cell viability incubated for 72 hrs; type: cell-based; summary of the method: as §1

COc1cccc2c1C(=O)c1c(O)c3c(c(O)c1C2=O)C[C@@](O)(C(=O)COC(=O)CCCC(=O)N[C@@H](Cc1ccccc1)C(=O)N[C@@H](CO)C(=O)N[C@@H](CCCNC(=N)N)C(=O)N1CCC[C@H]1C(=O)N[C@@H](C)C(=O)N[C@@H](Cc1ccccc1)C(=O)N[C@@H](CC(C)C)C(=O)O)C[C@@H]3O[C@H]1C[C@H](N)[C@H](O)[C@H](C)O1 ({Glutaryl(5-(14-O-Dox))}-FSRPAFL-OH)
Drug uptake [1]: Active
Time [2]: 1.3 nanoseconds
Stability [3]: Stable
Stability [4]: Stable
Stability [5]: Stable
Drug uptake [6]: Active
Drug uptake [7]: Active
Ratio IC50 [8]: 430.2
Time [9]: 4.3 nanoseconds
IC50 [10]: 10800 nM
selectivity ratio at 72 h [11]: > 7.4
Ratio IC50 [12]: 33.7
selectivity ratio at 72 h [13]: > 72
Stability [14]: Stable
IC50 [15]: 25 nM
Drug uptake [16]: Not Active
IC50 [17]: 842 nM

COc1cccc2c1C(=O)c1c(O)c3c(c(O)c1C2=O)C[C@@](O)(C(=O)COC(=O)CCCC(=O)N[C@H](C(=O)NCC(=O)NCC(=O)N[C@@H](CC(C)C)C(=O)N[C@@H](CO)C(=O)N[C@@H](Cc1c[nH]cn1)C(=O)N[C@@H](CCCNC(=N)N)C(=O)O)C(C)C)C[C@@H]3O[C@H]1C[C@H](N)[C@H](O)[C@H](C)O1 ({Glutaryl(5-(14-O-Dox))}-VGGLSHR-OH)
IC50 [15]: 130 nM

COc1cccc2c1C(=O)c1c(O)c3c(c(O)c1C2=O)C[C@@](O)(C(=O)CO)C[C@@H]3O[C@H]1C[C@H](N)[C@H](O)[C@H](C)O1 [DOXORUBICIN]
Time [2]: 1.3 nanoseconds
Drug uptake [18]: Active
Drug uptake [19]: Active
Drug uptake [20]: Active
Drug uptake [21]: Active
Drug uptake [22]: Active
Drug uptake [23]: Active
Drug uptake [7]: Active
Ratio IC50 [8]: 16.8
Time [9]: 4.3 nanoseconds
IC50 [10]: 148 nM
Ratio IC50 [12]: 12.8
Drug uptake [24]: Active
IC50 [15]: 8.8 nM
Drug uptake [16]: Active
IC50 [17]: 113 nM

H-FSRPAFL-OH
Drug uptake [25]: Active
Drug uptake [26]: Active
Activity [27]: Non-Toxic
Stability [28]: Stable
solubility [29]: Soluble
Activity [30]: Non-Toxic
Activity [31]: Active
Activity [32]: Non-Toxic
